From ChEMBL document CHEMBL3875220, “Development of new inhibitors for N-acylethanolamine-hydrolyzing acid amidase as promising tool against bladder cancer” (Bioorg Med Chem, 2017)
Active and inactive are the calls of the source. The calls are words filed in the database; no cut-off is given here.

Tests used:
[1] = Antiproliferative activity against human RT112 cells after 72 hrs by MTT assay; format: functional, cell-based; conditions: RT-112, 72 h
Summary of the method: (§1)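 Human bladder cancer cells were kept in RPMI 1640 with 10% FBS and penicillin/streptomycin at 37 °C, 5% CO₂. They were seeded at 5 × 10³ cells/well and exposed to serial log dilutions from 100 to 0.1 µM for 72 h, with DMSO for controls. Read-out was MTT, with formazan dissolved in DMSO and read at 570 nm. IC50 was the concentration inhibiting 50% relative to untreated controls. Three or more experiments in triplicate; mean ± SD.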

[2] = Antiproliferative activity against human 5637 cells after 72 hrs by MTT assay; format: functional, cell-based; conditions: Homo sapiens, 5637, 72 h; summary of the method: as §1
[3] = Antiproliferative activity against human RT4 cells after 72 hrs by MTT assay; format: functional, cell-based; conditions: RT-4, 72 h; summary of the method: as §1
[4] = target: T1, N-acylethanolamine-hydrolyzing acid amidase (Homo sapiens, UniProt Q02083); assay: (§2) Inhibition of recombinant human NAAA using PAMCA as substrate preincubated for 30 mins followed by substrate addition measured every 3 mins for 2.5 hrs by fluorescence HTS method
T1 sequence (Q02083 whole entry): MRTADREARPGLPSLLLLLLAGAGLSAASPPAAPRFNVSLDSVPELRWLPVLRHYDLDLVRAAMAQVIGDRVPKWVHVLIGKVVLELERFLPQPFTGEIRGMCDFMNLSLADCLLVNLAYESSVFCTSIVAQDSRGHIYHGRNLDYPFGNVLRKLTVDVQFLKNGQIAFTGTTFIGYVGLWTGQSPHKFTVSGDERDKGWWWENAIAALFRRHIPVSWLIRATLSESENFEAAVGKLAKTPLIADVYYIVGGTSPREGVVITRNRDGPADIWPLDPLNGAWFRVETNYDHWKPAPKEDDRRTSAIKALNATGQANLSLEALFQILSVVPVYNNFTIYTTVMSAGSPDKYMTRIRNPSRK
Summary of the method: (§3)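 Human recombinant NAAA (25 ng, purity >95%) was used in 100 mM sodium acetate buffer and preincubated with inhibitor in DMSO for 30 min at room temperature. PAMCA was then added to a final 10 µM. Released 7-amino-4-methylcoumarin fluorescence was read at 460 nm every 3 min. […] Linearity was checked at 5–100 µM over 5 h.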

[5] = target: T2, N-acylethanolamine-hydrolyzing acid amidase (Homo sapiens) (UniProt Q02083); assay: as §2; summary of the method: as §3
T2 sequence (whole entry): T1 sequence (Q02083 whole entry)

[6] = target: T2, N-acylethanolamine-hydrolyzing acid amidase (Homo sapiens); assay: Competitive inhibition of recombinant human NAAA at 100 uM in presence of varying levels of PAMCA as substrate preincubated for 30 mins followed by substrate addition measured every 3 mins for 2.5 hrs by Lineweaver-Burk plot analysis
Summary of the method: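 Human recombinant NAAA was used with PAMCA as substrate at varying concentrations, using the fluorescence assay in acetate buffer. Vmax and KM were derived from Michaelis–Menten fits, and inhibition mode was assigned from Lineweaver–Burk plots of 1/V against 1/[PAMCA].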

[7] = target: T2, N-acylethanolamine-hydrolyzing acid amidase (Homo sapiens); assay: Reversible inhibition of recombinant human NAAA at 50 to 100 uM preincubated for 20 mins followed by 20-fold dilution and PAMCA substrate addition by fluorescence HTS method
Summary of the method: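 Reversibility test: human recombinant NAAA was incubated with inhibitor at 50 or 100 µM final for 20 min. The mixture was diluted twenty-fold and fresh inhibitor added (2.5–50 µM for the 50 µM series, 5–100 for the 100 µM series). The reaction was started with PAMCA and fluorescence was read. Activity was compared between the paired conditions.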

[8] = target: T2, N-acylethanolamine-hydrolyzing acid amidase (Homo sapiens); assay: Inhibition of recombinant human NAAA at 5 to 100 uM using PAMCA as substrate preincubated for 30 mins followed by substrate addition measured every 3 mins for 5 hrs by fluorescence HTS method; summary of the method: as §3
[9] = (§4) Anti-migratory activity against human RT112 cells at 40 nM after 24 hrs by wound healing assay relative to control; format: functional, RT-112
Summary of the method: (§5)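 RT112 cells seeded at 5 × 10⁵ cells/well to give a sub-confluent monolayer, then scratched (~1 mm wide). Debris was removed and medium replaced with medium containing inhibitor at 40 nM, with DMSO only for controls. Phase-contrast images were taken at 0 and 24 h. Wound closure was calculated as the initial wound area minus the cell-free area remaining at 24 h. Three or more experiments in triplicate; mean ± SD; Student's t-test.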

HT-1376 = assay: Antiproliferative activity against human HT-1376 cells after 72 hrs by MTT assay; format: functional, cell-based; conditions: HT-1376, 72 h; summary of the method: as §1
[10] = target: T2, N-acylethanolamine-hydrolyzing acid amidase (Homo sapiens); assay: Inhibition of NAAA in human RT112 cells assessed as increase in N-stearoylethanolamide level at 40 uM after 24 hrs by HPLC-MS/MS analysis; format: cell-based; conditions: RT-112
Summary of the method: (§6)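 RT112 cells were treated with 40 µM inhibitor for 24 h. Cells and supernatant were pooled (1 ml) and spiked with d4-SEA and d4-LNEA internal standards. Protein was precipitated with cold acetone, and the supernatant was purified by SPE and stored at −80 °C. NAEs were quantified by LC-TripleTOF MS and reported in ng/ml as mean ± SD.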

[11] = target: T2, N-acylethanolamine-hydrolyzing acid amidase (Homo sapiens); assay: Inhibition of NAAA in human RT112 cells assessed as increase in N-palmitoylethanolamide level at 40 uM after 24 hrs by HPLC-MS/MS analysis; format: cell-based; conditions: RT-112; summary of the method: as §6
[12] = target: T2, N-acylethanolamine-hydrolyzing acid amidase (Homo sapiens); assay: Inhibition of NAAA in human RT112 cells assessed as increase in N-oleoylethanolamide level at 40 uM after 24 hrs by HPLC-MS/MS analysis; format: cell-based; conditions: RT-112; summary of the method: as §6
RT-112 = assay: as §4; format: functional; summary of the method: as §5

SMILES	IC50 [1] [µM]	IC50 [2] [µM]	IC50 [3] [µM]	IC50 [4] [µM]	inhibition [5]	inhibition [6]	inhibition [7]	inhibition [8]	Activity [9] [%]	IC50 (HT-1376) [µM]	inhibition [10]	inhibition [11]	inhibition [12]	Activity (RT-112)
CCCCCCCCCCCCCCCCNC(=O)[C@@H](O)c1ccccc1	25	18.8	> 100	78	Dose-dependent effect									
CCCCCCCCCCCCCCCCNC(=O)[C@H](O)c1ccccc1	28.3	25	3.5	20	Dose-dependent effect	Active	Active							
CCCCCCCCCCCCCCCCNC(=O)c1ccccc1		45		45				Active						
CCCCCCCCCCCCCCCCNC(=O)c1cc(O)ccc1O	7	7.25		38	Dose-dependent effect	Active			80	9.5	Active	Active	Active	
CCCCCCCCCCCCCCCCNC(=O)c1ccncc1	76.2	51.2	41.7	98	Dose-dependent effect									
CCCCCCCCCCCCCCCCNC(=O)c1ccccc1O	5.75	11.2	63.3	11	Dose-dependent effect	Active			50	10.2	Active	Active	Active	
CCCCCCCCCCCCCCCNC(=O)c1ccc2ccccc2c1				> 100										
CCCCCCCCCCCCCCCNC(=O)CCO	58.3	40		34		Active	Active	Active			Active	Active	Active	Active
